GPR7 antag = human neuropeptides B/W receptor 1 antagonism; 290,000 compounds, 1.1% hits; inhibition, % at 4.4 µM; AID 1861; GPR7-expressing cells, fluorescence antagonist assay; in the data active means inhibition above about 16%, passing the limit was not always enough;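 further: cells stimulated with the agonist NPW; 0% = agonist with vehicle and 100% = vehicle without agonist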
Target sequence (P48145 whole entry, looked up): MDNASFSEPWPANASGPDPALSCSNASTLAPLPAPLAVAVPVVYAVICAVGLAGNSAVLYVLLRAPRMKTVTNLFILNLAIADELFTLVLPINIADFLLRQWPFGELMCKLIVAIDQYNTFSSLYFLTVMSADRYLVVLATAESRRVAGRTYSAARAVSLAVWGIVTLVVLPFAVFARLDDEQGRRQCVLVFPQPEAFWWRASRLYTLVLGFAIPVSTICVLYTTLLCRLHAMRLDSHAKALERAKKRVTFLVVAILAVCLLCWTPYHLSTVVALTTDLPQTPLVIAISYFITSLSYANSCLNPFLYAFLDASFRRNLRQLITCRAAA
HSF-1 act = increases HSF-1 driven luciferase reporter signal. NIH3T3-HGL HSF-1 luciferase reporter, MG132, 8 h; 100% = twice DMSO control signal. activation, % at 9 µM. 300,000 compounds, 1.7% hits. AID 504408;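 active means mean replicate activation of at least 50% with a set share of replicates each reaching 50%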;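 further: 0% = median of the neutral control wells and 100% = twice that signal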
T cruzi inh = blocks replication of Trypanosoma cruzi; inhibition, % (concentration not given with the values); 300,000 compounds, 1.4% hits; T. cruzi beta-gal in NIH3T3, luminescence, 90 h;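 active means mean inhibition across valid replicates above about 55%, limit read from the data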;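 further: signal also drops with host cell toxicity which is not excluded here; 0% = plate median of DMSO wells and 100% = zero luminescence signal; higher percent means less beta-gal luminescence so fewer parasites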
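compound dosing = single 50 nL compound addition per well in DMSO | material = NIH/3T3 host cells with β-galactosidase reporter T. cruzi | input = 5,000 host fibroblasts per well | timing = ≥90 h infection period, 3 h prior cell attachment | read-out basis = percent inhibition of parasite-derived β-gal signal | detection = GalScreen β-gal luminescence, detergent lysis, 60 min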
HSF1 inhib = HSF1 inhibition. NIH3T3-HGL HSE-luciferase, MG132-induced, luminescence 8 h; hits give low values. activity change, negative = inhibition, % at 7.5 µM (by protocol). 300,000 compounds, 0.77% hits. AID 2098;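 active means more than half of replicate wells show activity change below -50%, luminescence cut by over half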;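 further: luciferase reports HSF-1 transcriptional activity via heat shock element; 0% = median of DMSO wells and -100% = zero luminescence signal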
697 NFkB inh = inhibitors of the PMA/ionomycin-induced NF-kB reporter in 697 B cells | inhibition, % at 4 µM | 330,000 compounds, 0.33% hits | AID 435022 | 697 B-cell NF-kB luciferase reporter, 16 h; in the data active means inhibition above about 35%
Jurkat NFkB inh = lowers PMA/ionomycin-induced NF-kB signal in Jurkat cells; PMA/ionomycin-induced NF-kB luciferase reporter, luminescence; inhibition, % at 4 µM; 330,000 compounds, 0.53% hits; AID 435003; in the data active means inhibition above about 50%
* = called active by the depositor; nt = no result shown. Most compounds without a hit are left out; they make up all but 4.8% or so of the library.

SMILES | GPR7 antag | HSF-1 act | T cruzi inh | HSF1 inhib | 697 NFkB inh | Jurkat NFkB inh
CCc1cccc(NS(=O)(=O)c2ccc3c(c2)NC(=O)C(C)S3)c1 (stereo not given) | 31.2 | 77.0* | -20.6 | 34.8 | -23.9 | -3.4
Cn1cc(/C=N/NC(=O)c2ccccc2O)c2ccccc21 | -2.0 | 4.2 | -14.9 | -9.6 | -7.1 | -8.3
COc1ccc(C(=O)C2CCCN(Cc3cnc(N4CCCC4)s3)C2)cc1OC (stereo not given) | -4.7 | 13.1 | 67.0* | -9.1 | -23.1 | -20.8
C[C@@H]1C[C@@H]2OC(=O)[C@]3(C)[C@H]2[C@@H](OC3(C)O)[C@]2(C)C(=O)C=C[C@H]12 (stereo not given in full) | nt | 0.6 | 3.3 | 3.1 | -45.5 | 9.7
Cc1ccc[n+](CC(=O)Nc2ccc([N+](=O)[O-])cc2Cl)c1 | -11.4 | 66.6* | -13.3 | 26.7 | 10.8 | 1.3
CCOc1ccccc1-c1noc(CCCC(=O)NC2CCCCC2)n1 | 1.5 | 63.5* | 4.9 | 19.8 | -0.7 | -3.2
Cc1ccc(N(CCCCN2C(=O)c3ccccc3C2=O)C(=O)c2cccc([N+](=O)[O-])c2)cc1 | -7.6 | 69.8* | 12.3 | 34.6 | -13.6 | -11.1
O=C(/C=C\c1ccco1)Nc1ccc(N2CCN(C(=O)c3ccccc3)CC2)cc1 | -4.9 | 66.4* | -55.7 | 37.9 | -26.3 | 15.7
Cc1ccc(CCNC(=O)CN2C(=O)COc3ccccc32)cc1 | -2.1 | 13.9 | 67.0* | 8.5 | 2.1 | 2.3
Cn1cc(C(=O)N/N=C/c2cc(Br)cs2)c2ccccc21 | -14.6 | 60.3* | 1.9 | 19.8 | -62.5 | 3.9
Cc1cc(O)ccc1C1(c2ccc(O)cc2C)OC(=O)c2ccccc21 | 14.7 | -19.3 | -22.6 | 3.0 | -1.7 | 1.5
CC(=O)c1ccc(N2CCN(S(=O)(=O)c3ccc4c(c3)CC(C)N4C(C)=O)CC2)cc1 (stereo not given) | 21.7 | 12.4 | -3.0 | 6.3 | -3.6 | 38.0
Cc1ccc(S(C)(=O)=O)cc1C(=O)OCC(=O)N(Cc1ccccc1)Cc1ccccc1 | nt | nt | nt | nt | 13.1 | 12.3
COc1cc(C(=O)N2CCN(C(=O)CC(C)C)CC2)cc(OC)c1OC | -15.0 | -78.1 | -13.7 | -72.6* | 1.8 | -4.2
CC(C)(C)c1cc(C(=O)O)n(Cc2ccc(Cl)cc2Cl)n1 | -15.4 | -5.8 | 28.9 | -9.2 | 18.1 | -1.0
COC(CNC(=O)c1ccc(-n2c(=S)[nH]c3ccccc3c2=O)cc1)OC | 5.9 | 1.7 | -18.4 | -0.4 | 20.6 | -3.4
CC(C)(C)c1ccc(/C=C(\C#N)C(=O)Nc2ccccn2)cc1 | -7.7 | -69.1 | -4.4 | -59.1* | 20.3 | 12.1
Cc1ccc2c(c1)[C@H]1[C@H](CO2)[C@H](c2ccccc2)[C@]2(C)C(=O)N(Cc3ccc(F)cc3)CC(=O)N12 | nt | nt | nt | nt | -0.2 | 9.6
C/C(=N/NC(=O)C(O)(c1ccccc1)c1ccccc1)c1ccc([N+](=O)[O-])o1 | 15.3 | 23.7 | 75.0* | 14.2 | 10.9 | 1.9
Clc1ccc(-c2ccc(SCc3ccccn3)nn2)cc1 | 18.6 | 80.7* | 2.9 | 47.1 | -148.0 | -75.4
Cc1cccc(-n2cc(CN(C)Cc3nccn3C)c(-c3cccc(F)c3)n2)c1 | 4.0 | -8.4 | 65.2* | -9.9 | -7.2 | -5.5
Cc1ccccc1C1c2[nH]c3ccccc3c2C[C@H]2C(=O)N(C3CCN(Cc4ccccc4)CC3)CC(=O)N12 (stereo not given in full) | 4.4 | -11.4 | 60.6* | 4.4 | 17.2 | 12.8
c1ccc(C(c2nnnn2Cc2cccs2)N2CCN(C3CCCC3)CC2)cc1 (stereo not given) | -1.0 | 2.0 | -10.0 | 0.4 | -23.8 | -8.0
COC(=O)C1CCN(S(=O)(=O)CCNC(=O)c2ccc3c(c2)OCO3)CC1 | nt | -2.3 | -6.3 | -6.6 | 10.5 | 7.6
Cc1cccc(CCN(C(=O)Cc2cccs2)C(C(=O)NC2CCCCC2)c2cccnc2)c1 (stereo not given) | -11.3 | 16.3 | 50.0 | 4.1 | 1.0 | -6.8
Cc1ccc(NC(=O)CSc2nc(C)c(C)c(C)n2)cc1S(=O)(=O)N1CCOCC1 | nt | nt | nt | nt | -2.8 | 7.5
CCc1ccccc1-n1c(SCC(=O)N2CCCC2)nc2[nH]ncc2c1=O | -9.0 | 17.1 | -19.1 | -2.5 | 16.6 | 7.5
COc1cc(/C=N/NC(=O)CN2CCCCC2)ccc1OCc1ccc(Br)cc1 | -2.4 | 79.1* | -10.6 | 45.5 | -10.2 | -115.0

Bioassay records from PubChem BioAssay.
